ChEMBL document CHEMBL1141510, “Synthesis and antioxidant activities of 3,5-dialkoxy-4-hydroxycinnamamides” (Bioorg Med Chem Lett, 2008)

Legend:
[1] = test system: Brain; experiment: Inhibition of lipid peroxidation in Sprague-Dawley rat brain after 30 mins by TBARS assay; type: functional, tissue-based; conditions: 0.5 h
Outline: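 Brain from male Sprague–Dawley rats (about 10 weeks old) homogenized in ice-cold 10 mM Tris–HCl, pH 7.4, and spun 10 min at 1000g; the supernatant was used. TBARS read at 532 nm against a 1,1,3,3-tetraethoxypropane external standard.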

[2] = Antioxidant activity assessed as ABTS radical scavenging activity at 150 uM; type: functional
[3] = test system: Radical scavenging activity; experiment: Antioxidant activity assessed as DPPH radical scavenging activity; type: functional
Outline: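 Sample in ethanol added 1:9 to 0.15 mM DPPH radical in ethanol. Test compound solutions ranged 3–1000 µg/ml. Ethanol alone served as control. Reaction ran 10 min at 25 °C, then absorbance was read at 517 nm. Scavenging expressed as percent loss relative to control absorbance. EC50 taken as the concentration giving 50% loss of DPPH radical.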

[4] = test system: Radical scavenging activity; experiment: Antioxidant activity assessed as DPPH radical scavenging activity at 300 uM; type: functional
[5] = Antioxidant activity assessed as ABTS radical scavenging activity; type: functional

COc1cc(CC(=O)NCCCc2ccc(C)c(C)c2)ccc1O
IC50 [1]: 25.9 µM

CCCCCCOc1cc(/C=C/C(=O)O)cc(OCCCCCC)c1O
IC50 [1]: 2.24 µM

COc1cc(CNC(=O)CCCc2ccc(C)c(C)c2)ccc1O
IC50 [1]: 57.2 µM

CCCOc1cc(/C=C/C(=O)NCCc2cc(C(C)(C)C)c(O)c(C(C)(C)C)c2)cc(OCCC)c1O
Activity [2]: 37%
IC50 [1]: 0.26 µM
IC50 [3]: 114 µM

CCCC(C)Oc1cc(/C=C/C(=O)NCCc2cc(C(C)(C)C)c(O)c(C(C)(C)C)c2)cc(OC(C)CCC)c1O (centres undefined)
Activity [2]: 64%
IC50 [1]: 0.36 µM
IC50 [3]: 85.1 µM

CCCOc1cc(/C=C/C(=O)NCc2cc(C(C)(C)C)c(O)c(C(C)(C)C)c2)cc(OCCC)c1O
Activity [2]: 24%
IC50 [1]: 0.27 µM
IC50 [3]: 73 µM

COc1cc(/C=C/C(=O)O)cc(OC)c1O [SINAPINATE]
IC50 [1]: 4.77 µM

CCC(CC)Oc1cc(/C=C/C(=O)NCCc2cc(C(C)(C)C)c(O)c(C(C)(C)C)c2)cc(OC(CC)CC)c1O
IC50 [1]: 0.44 µM
Activity [4]: 55%

CCCCOc1cc(/C=C/C(=O)O)cc(OCCCC)c1O
IC50 [1]: 3.68 µM

CCCCCCOc1cc(/C=C/C(=O)NCCc2cc(C(C)(C)C)c(O)c(C(C)(C)C)c2)cc(OCCCCCC)c1O
IC50 [1]: 2.74 µM
IC50 [3]: 75.6 µM
IC50 [5]: 27.4 µM

CCC(CC)Oc1cc(/C=C/C(=O)NCc2cc(C(C)(C)C)c(O)c(C(C)(C)C)c2)cc(OC(CC)CC)c1O
Activity [2]: 44%
IC50 [1]: 0.82 µM
IC50 [3]: 67.7 µM

CCCCCCOc1cc(/C=C/C(=O)NCc2cc(C(C)(C)C)c(O)c(C(C)(C)C)c2)cc(OCCCCCC)c1O
IC50 [1]: 3.52 µM
IC50 [5]: 23.2 µM
Activity [4]: 75%

COc1cc(/C=C/C(=O)NCCc2cc(C(C)(C)C)c(O)c(C(C)(C)C)c2)cc(OC)c1O
IC50 [1]: 0.69 µM
IC50 [3]: 69 µM
IC50 [5]: 15.6 µM

CCC(CC)Oc1cc(/C=C/C(=O)O)cc(OC(CC)CC)c1O
IC50 [1]: 2.21 µM

CCC(CC)Oc1cc(/C=C/C(=O)NCCCc2ccc(C)c(C)c2)cc(OC(CC)CC)c1O
Activity [2]: 49%
IC50 [1]: 1.73 µM
IC50 [3]: 84.4 µM

CCCC(C)Oc1cc(/C=C/C(=O)NCc2cc(C(C)(C)C)c(O)c(C(C)(C)C)c2)cc(OC(C)CCC)c1O (centres undefined)
Activity [2]: 47%
IC50 [1]: 0.57 µM
IC50 [3]: 66.6 µM

CCCC(C)Oc1cc(/C=C/C(=O)NCCCc2ccc(C)c(C)c2)cc(OC(C)CCC)c1O (centres undefined)
IC50 [1]: 1.33 µM
IC50 [3]: 68.4 µM
IC50 [5]: 26.3 µM

CCCCOc1cc(/C=C/C(=O)NCCc2cc(C(C)(C)C)c(O)c(C(C)(C)C)c2)cc(OCCCC)c1O
IC50 [1]: 0.41 µM

CCCCOc1cc(/C=C/C(=O)NCc2cc(C(C)(C)C)c(O)c(C(C)(C)C)c2)cc(OCCCC)c1O
Activity [2]: 57%
IC50 [1]: 0.42 µM
IC50 [3]: 177 µM

CCCC(C)Oc1cc(/C=C/C(=O)O)cc(OC(C)CCC)c1O (centres undefined)
IC50 [1]: 4.84 µM

CCCCCCOc1cc(/C=C/C(=O)NCCCc2ccc(C)c(C)c2)cc(OCCCCCC)c1O
IC50 [1]: 0.29 µM
IC50 [3]: 77.7 µM
IC50 [5]: 28.5 µM

COc1cc(/C=C/C(=O)NCc2cc(C(C)(C)C)c(O)c(C(C)(C)C)c2)cc(OC)c1O
IC50 [1]: 1.46 µM
IC50 [3]: 80.3 µM
IC50 [5]: 11.3 µM
